Measurements as given in ChEMBL document CHEMBL5030534, “Discovery of Novel Anti-Breast-Cancer Inhibitors by Synergistically Antagonizing Microtubule Polymerization and Aryl Hydrocarbon Receptor Expression” (J Med Chem, 2021).
Active and inactive are the calls of the source. The rule behind the calls is not given here.

Legend:
MCF7 [1] = experiment: Cell cycle arrest in human MCF7 cells assessed as decrease in Cdc25c protein expression; type: functional, cell-based; conditions: dose 1-4 nM
Outline: (§1)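 MCF-7 seeded 4 × 10⁵ per well for 24 h, then DMSO or compound at 1, 2, 4 nM for 24 h. Lysates protein-normalized to 3 mg/mL by BCA, resolved on 4–20% SDS-PAGE and immunoblotted. Bands quantified relative to β-actin (cell-cycle proteins) or GAPDH (apoptosis proteins); n = 3.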

[2] = Antiproliferative activity against human MCF7/ADR cells assessed as reduction in cell viability incubated for 48 hrs by MTT assay; type: functional, cell-based; conditions: MCF7, 48 h
Outline: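 Cells seeded at 5 × 10³ per well, incubated overnight, then exposed to a range of compound concentrations for 48 h. MTT added for 4 h, medium replaced with DMSO, absorbance read at 570 nm. Three independent runs.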

[3] = molecular target: Tubulin beta (Homo sapiens) (UniProt P68371+Q9H4B7+Q13509+P04350+Q3ZCM7+P07437+Q13885+Q9BVA1+Q9BUF5+A6NNZ2); experiment: Inhibition of beta-tubulin polymerization in human MCF7 cells assessed as inhibition of EBI-beta-tubulin adduct formation at 1 to 4 nM measured after 2 hrs by Western blot-based EBI competition assay; type: cell-based; conditions: dose 1-4 nM
MCF7 [4] = experiment: Induction of apoptosis in human MCF7 cells assessed as early apoptotic cells at 0.5 nM measured after 24 hrs by Annexin V-FITC and PI staining based flow cytometry assay (reference value: 0.90%); type: functional
MCF7 [5] = experiment: Induction of apoptosis in human MCF7 cells assessed as decrease in of Bcl-2 protein expression at 1 to 4 nM; type: functional, cell-based; conditions: dose 1-4 nM; outline: as §1
MCF7 [6] = experiment: Induction of apoptosis in human MCF7 cells assessed as increase in Bax protein expression at 1 to 4 nM; type: functional, cell-based; conditions: dose 1-4 nM; outline: as §1
MCF7 [7] = experiment: Induction of apoptosis in human MCF7 cells assessed as increase in cleaved Caspase-3 protein expression at 1 to 4 nM; type: functional, cell-based; conditions: dose 1-4 nM; outline: as §1
[8] = Toxicity in BALB/c mouse xenografted with human MCF7 cells assessed as change in body weight at 0.5 to 1 mg/kg, iv administered every 2 days for 21 days; type: organism-based; conditions: in vivo, 504 h, dose 0.5-1 mg/kg, time 21 day
Outline: (§2)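 Nude mice given 6 × 10⁶ MCF-7 cells subcutaneously on right flank; after 7 days randomized, eight per group. iv dosing every 2 days at 0.5 or 1 mg/kg; vehicle 10% DMSO/5% Tween 80/85% saline; paclitaxel 10 mg/kg and CA-4 20 mg/kg references. Body weight every 2 days; killed after 21 days; organs fixed, paraffin-sectioned, H&E stained.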

[9] = Toxicity in BALB/c nude mouse xenografted with human MCF7 cells assessed as effect on spleen at 0.5 to 1 mg/kg, iv administered every 2 days for 21 days by H and E staining based assay; type: organism-based; conditions: in vivo, 504 h, dose 0.5-1 mg/kg, time 21 day; outline: as §2
MCF7 [10] = experiment: Induction of ROS generation in human MCF7 cells at 2 nM measured after 24 hrs in presence of N-acetylcysteine by DCFH-DA staining based flow cytometric analysis; type: functional
Outline: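 MCF-7 seeded 4 × 10⁵ per well for 24 h, then DMSO or 0.5, 1, 2 nM for 24 h. Loaded with DCFH-DA for 30 min in the dark, resuspended in serum-free medium, DCF fluorescence measured by flow cytometry. For scavenger condition, 2.5 mM N-acetyl-L-cysteine pretreatment, then 2 nM for 24 h. Three runs.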

Tubulin (Homo sapiens) = Tubulin (Homo sapiens) (UniProt P68371+Q9H4B7+P0DPH7+P68366+Q13509+Q71U36+P04350+Q3ZCM7+P07437+P68363+Q9BQE3+Q6PEY2+Q13885+Q9BVA1+Q9BUF5); experiment: Induction of microtubule damage in human MCF7 cells at 0.5 nM incubated for 48 hrs by DAPI staining based immunofluorescence assay; type: cell-based
Outline: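 Blocked with goat serum for 20 min, probed with anti-β-tubulin for 2 h, fluorescent secondary antibody and DAPI nuclear stain, imaged by laser confocal microscopy.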

MCF7 [11] = experiment: Induction of apoptosis in human MCF7 cells assessed as late apoptotic cells at 1 nM measured after 24 hrs by Annexin V-FITC and PI staining based flow cytometry assay (reference value: 2.06%); type: functional
MCF7 [12] = experiment: Induction of apoptosis in human MCF7 cells assessed as early apoptotic cells at 2 nM measured after 24 hrs by Annexin V-FITC and PI staining based flow cytometry assay (reference value: 0.90%); type: functional
MCF7 [13] = experiment: Induction of mitochondrial membrane potential loss in human MCF7 cells at 2 nM measured after 24 hrs by JC-1 staining based flow cytometry analysis (reference value: 3.01%); type: functional
[14] = molecular target: T1, Aryl hydrocarbon receptor (Homo sapiens, UniProt P35869); experiment: Inhibition of AhR signalling in human MCF7 cells assessed as reduction in AhR level at 2 nM incubated for 24 hrs in presence of DMBA by Western blot analysis; type: cell-based; conditions: mcf7, 24 h, 0.002 µM
T1 sequence (P35869 whole entry): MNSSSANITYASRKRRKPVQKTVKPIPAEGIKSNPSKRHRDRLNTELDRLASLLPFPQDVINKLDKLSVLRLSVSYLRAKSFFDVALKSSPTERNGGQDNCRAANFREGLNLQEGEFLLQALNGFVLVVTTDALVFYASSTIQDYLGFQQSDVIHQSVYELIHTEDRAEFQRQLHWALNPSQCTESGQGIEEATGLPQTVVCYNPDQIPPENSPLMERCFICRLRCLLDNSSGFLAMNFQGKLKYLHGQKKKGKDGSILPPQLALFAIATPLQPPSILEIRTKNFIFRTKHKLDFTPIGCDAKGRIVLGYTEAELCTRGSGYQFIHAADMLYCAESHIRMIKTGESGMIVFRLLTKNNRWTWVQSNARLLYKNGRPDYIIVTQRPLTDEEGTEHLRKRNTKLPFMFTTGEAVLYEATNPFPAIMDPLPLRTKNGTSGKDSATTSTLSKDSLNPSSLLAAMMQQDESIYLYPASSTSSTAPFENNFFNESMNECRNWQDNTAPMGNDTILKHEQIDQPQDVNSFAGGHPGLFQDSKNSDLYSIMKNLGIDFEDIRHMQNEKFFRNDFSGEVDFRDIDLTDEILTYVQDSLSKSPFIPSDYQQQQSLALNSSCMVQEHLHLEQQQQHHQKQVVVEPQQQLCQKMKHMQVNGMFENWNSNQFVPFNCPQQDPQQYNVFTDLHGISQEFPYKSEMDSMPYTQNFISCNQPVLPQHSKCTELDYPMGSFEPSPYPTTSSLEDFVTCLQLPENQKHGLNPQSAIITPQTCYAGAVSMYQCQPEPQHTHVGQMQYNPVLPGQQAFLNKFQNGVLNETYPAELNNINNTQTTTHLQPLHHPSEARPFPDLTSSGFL
Outline: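 MCF-7 treated with DMBA (400 nM), DMBA plus 2 nM, or 2 nM alone. AhR measured by Western blot relative to loading control; n = 3.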

MCF7 [15] = experiment: Induction of apoptosis in human MCF7 cells assessed as viable cells at 2 nM measured after 24 hrs in presence of DMBA by Annexin V-FITC and PI staining based flow cytometry assay (reference value: 96.5%); type: functional; conditions: read-out: Activity
MCF7 [16] = experiment: Induction of apoptosis in human MCF7 cells assessed as viable cells at 2 nM measured after 24 hrs by Annexin V-FITC and PI staining based flow cytometry assay (reference value: 96.5%); type: functional; conditions: read-out: Activity

- inhibition [3]: Active
- inhibition (INH) [14]: Active
SMILES: Cc1nc(N(C)c2ccc3c(c2)cc(C)n3C)c2ccccc2n1
- Activity (MCF7 [1]): Dose-Dependent Effect
- IC50 [2]: 0.9 nM
- Activity (MCF7 [4]): 1.28%
- Activity (MCF7 [5]): Active
- Activity (MCF7 [6]): Active
- Activity (MCF7 [7]): Active
- Activity [8]: Non-Toxic
- Activity [9]: Non-Toxic
- Activity (MCF7 [10]): 24.7%
- Activity (Tubulin (Homo sapiens)): inactive
- Activity (MCF7 [11]): 28.6%
- Activity (MCF7 [12]): 12.1%
- Activity (MCF7 [13]): 24.7%
- viability at 0.002 µM (MCF7 [15]): 67.5%
- viability at 0.002 µM (MCF7 [16]): 40.1%
